Among the data in ChEMBL document CHEMBL1153861, “Synthesis, optimization and structure-activity relationships of 3,5-disubstituted isoxazolines as new anti-tuberculosis agents” (2009) are Activity and MIC values, retold here.

The subject of one assay is Staphylococcus aureus. In words: Antimicrobial activity against Staphylococcus aureus. It counts as functional, organism-based.
Assay [1] has as its system Mycobacterium tuberculosis. In words: Antitubercular activity against Mycobacterium tuberculosis H37Rv. It counts as functional. The method in brief: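 Broth microdilution against M. tuberculosis H37Rv; MIC read by visual inspection of growth.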
The subject of a further assay is Escherichia coli. Nature of the assay: Antimicrobial activity against Escherichia coli. The assay is classed as functional, organism-based.
The test system of the next assay is Streptococcus pneumoniae. In words: Antimicrobial activity against Streptococcus pneumoniae. The assay is classed as functional, organism-based.

Converted amounts (≈) assume the structure as drawn. The source made the active and inactive calls.

Regarding `NNC(=O)C1=NOC(c2ccc(N3CCN(Cc4ccccc4)CC3)cc2)C1` (configuration not stated), the result in the assay on Staphylococcus aureus, in the assay on Escherichia coli and in the assay on Streptococcus pneumoniae was inactive. Moreover, it took 50 µg/mL (≈ 132 µM) to inhibit growth in assay [1] (MIC).

As to `CCOC(=O)C1=NOC(c2ccc(-c3ccc(OC)c(F)c3)cc2)C1` (configuration not stated), the outcome in the assay with Staphylococcus aureus, in the assay on Escherichia coli and in the assay with Streptococcus pneumoniae was inactive. The minimum inhibitory concentration (MIC) (in general, the smallest concentration in the dilution series that meets the test's criterion for growth inhibition) in assay [1] is 3.12 µg/mL (≈ 9.1 µM).

`CCOC(=O)C1=NOC(c2ccc(N3CCN(C(=O)OC)CC3)cc2)C1` (configuration not stated): the result with Staphylococcus aureus, with Escherichia coli and in the assay with Streptococcus pneumoniae was inactive. The same compound returned an MIC in assay [1] of 1.56 µg/mL (≈ 4.32 µM).

As for `NCC1=NOC(c2ccc(N3CCN(Cc4ccccc4)CC3)cc2)C1` (configuration not stated), the outcome with Staphylococcus aureus, in the assay with Escherichia coli and in the assay with Streptococcus pneumoniae was inactive. The compound further had an MIC in assay [1] of 200 µg/mL (≈ 571 µM).

In the case of `[N-]=[N+]=NCC1=NOC(c2ccc(N3CCN(Cc4ccccc4)CC3)cc2)C1` (configuration not stated), the result in the assay on Staphylococcus aureus, in the assay with Escherichia coli and in the assay with Streptococcus pneumoniae was inactive. Moreover, the MIC in assay [1] stood at 50 µg/mL (≈ 133 µM).

For `CCOC(=O)C1=NOC(c2ccc(N3CCN(C(=O)NCCc4ccccc4)CC3)cc2)C1` (configuration not stated), the result in the assay with Staphylococcus aureus, with Escherichia coli and in the assay on Streptococcus pneumoniae was inactive. In assay [1], this compound registered an MIC of 0.8 µg/mL (≈ 1.78 µM).

As for `CCCCCCNC(=O)N1CCN(c2ccc(C3CC(C(=O)O)=NO3)cc2)CC1` (configuration not stated), the outcome with Staphylococcus aureus, in the assay on Escherichia coli and with Streptococcus pneumoniae was inactive. The compound further returned a minimum inhibitory concentration (MIC) in assay [1] above 200 µg/mL.

Consider `CCCCOC(=O)N1CCN(c2ccc(C3CC(C(=O)OCC)=NO3)cc2)CC1` (configuration not stated), for which the result in the assay with Staphylococcus aureus, in the assay on Escherichia coli and with Streptococcus pneumoniae was inactive. In addition, in assay [1], inhibition of growth (MIC) required 0.8 µg/mL (≈ 1.98 µM).

Turning to `CCCCCCNC(=O)N1CCN(c2ccc(C3CC(C(=O)OCC)=NO3)cc2)CC1` (configuration not stated), the result in the assay with Staphylococcus aureus, in the assay on Escherichia coli and with Streptococcus pneumoniae was inactive. Moreover, 0.4 µg/mL (≈ 0.929 µM) was the least that counted as inhibitory in assay [1] (MIC).

Regarding `CCOC(=O)C1=NOC(c2ccc(N3CCN(C(=O)OCC)CC3)cc2)C1` (configuration not stated), the outcome in the assay on Staphylococcus aureus, with Escherichia coli and with Streptococcus pneumoniae was inactive. The MIC in assay [1] came to 1.56 µg/mL (≈ 4.16 µM).

Consider `C=CCN1CCN(c2ccc(C3CC(C(=O)OCC)=NO3)cc2)CC1` (configuration not stated), for which the result with Staphylococcus aureus, in the assay with Escherichia coli and with Streptococcus pneumoniae was inactive. Also, in assay [1], 6.25 µg/mL (≈ 18.2 µM) was the least that counted as inhibitory (MIC).

On to `CCOC(=O)C1=NOC(c2ccc(-c3noc(-c4ccccc4)n3)cc2)C1` (configuration not stated), for which the result with Staphylococcus aureus, in the assay with Escherichia coli and in the assay on Streptococcus pneumoniae was inactive. In assay [1], this compound yielded an MIC of 3.12 µg/mL (≈ 8.6 µM).

In the case of `NC(=O)C1=NOC(c2ccc(N3CCN(Cc4ccccc4)CC3)cc2)C1` (configuration not stated), the result in the assay on Staphylococcus aureus, with Escherichia coli and in the assay with Streptococcus pneumoniae was inactive. For the same compound, the MIC in assay [1] was determined as 200 µg/mL (≈ 549 µM).

As to `CCCNC(=O)N1CCN(c2ccc(C3CC(C(=O)OCC)=NO3)cc2)CC1` (configuration not stated), the outcome in the assay on Staphylococcus aureus, with Escherichia coli and in the assay with Streptococcus pneumoniae was inactive. Moreover, in assay [1], the MIC was determined as 25 µg/mL (≈ 64.4 µM).

Consider `NCC1=NOC(c2ccc(N3CCOCC3)cc2)C1` (configuration not stated), for which the outcome in the assay on Staphylococcus aureus, in the assay with Escherichia coli and in the assay on Streptococcus pneumoniae was inactive. The compound also had an MIC in assay [1] above 200 µg/mL.

Consider `CCOC(=O)C1=NOC(c2ccc(N3CCN(CC4CC4)CC3)cc2)C1` (configuration not stated), for which the outcome with Staphylococcus aureus, with Escherichia coli and with Streptococcus pneumoniae was inactive. Inhibition of growth in assay [1] (MIC) required 12.5 µg/mL (≈ 35 µM).

As for `CCOC(=O)C1=NOC(c2ccc(N3CCCCC3)cc2)C1` (configuration not stated), the result in the assay with Staphylococcus aureus, in the assay on Escherichia coli and in the assay with Streptococcus pneumoniae was inactive. This compound returned an MIC in assay [1] of 6.25 µg/mL (≈ 20.7 µM).

For the compound `COC(=O)C1=NOC(c2ccc(N3CCN(Cc4ccccc4)CC3)cc2)C1` (configuration not stated), the outcome in the assay on Staphylococcus aureus, in the assay with Escherichia coli and in the assay on Streptococcus pneumoniae was inactive. The compound also returned an MIC in assay [1] of 1.56 µg/mL (≈ 4.11 µM).

With `C=CCOC(=O)N1CCN(c2ccc(C3CC(C(=O)OCC)=NO3)cc2)CC1` (configuration not stated), the result in the assay on Staphylococcus aureus, with Escherichia coli and in the assay with Streptococcus pneumoniae was inactive. In addition, 0.8 µg/mL (≈ 2.06 µM) was the least that counted as inhibitory in assay [1] (MIC).

Consider `CCOC(=O)C1=NOC(c2ccc(-c3ccccc3)cc2)C1` (configuration not stated), for which the result in the assay on Staphylococcus aureus, in the assay with Escherichia coli and in the assay on Streptococcus pneumoniae was inactive. The compound further displayed an MIC in assay [1] of 100 µg/mL (≈ 339 µM).

For the compound `CCOC(=O)C1=NOC(c2ccc(N3CCOCC3)cc2)C1` (configuration not stated), the outcome in the assay on Staphylococcus aureus, with Escherichia coli and in the assay with Streptococcus pneumoniae was inactive. In assay [1], this compound returned an MIC above 200 µg/mL.

As for `CCOC(=O)C1=NOC(c2ccc(-c3ncon3)cc2)C1` (configuration not stated), the result in the assay on Staphylococcus aureus, in the assay on Escherichia coli and with Streptococcus pneumoniae was inactive. For the same compound, in assay [1], the lowest concentration to inhibit growth (MIC) was 50 µg/mL (≈ 174 µM).

In the case of `[N-]=[N+]=NCC1=NOC(c2ccc(N3CCOCC3)cc2)C1` (configuration not stated), the result with Staphylococcus aureus, in the assay on Escherichia coli and with Streptococcus pneumoniae was inactive. Besides, the lowest concentration to inhibit growth in assay [1] (MIC) was 200 µg/mL (≈ 696 µM).

With `CCCNC(=O)C1=NOC(c2ccc(N3CCN(Cc4ccccc4)CC3)cc2)C1` (configuration not stated), the result in the assay on Staphylococcus aureus, in the assay on Escherichia coli and with Streptococcus pneumoniae was inactive. Besides, the minimal inhibitory concentration (MIC) in assay [1] amounted to 200 µg/mL (≈ 492 µM).

On to `CC(=O)NCC1=NOC(c2ccc(N3CCOCC3)cc2)C1` (configuration not stated), for which the result in the assay with Staphylococcus aureus, with Escherichia coli and in the assay on Streptococcus pneumoniae was inactive. The compound further registered an MIC in assay [1] above 200 µg/mL.

Consider `CC(=O)NCC1=NOC(c2ccc(N3CCN(Cc4ccccc4)CC3)cc2)C1` (configuration not stated), for which the outcome with Staphylococcus aureus, in the assay on Escherichia coli and with Streptococcus pneumoniae was inactive. In addition, the minimum inhibitory concentration (MIC) in assay [1] was above 200 µg/mL.

Take `OCC1=NOC(c2ccc(N3CCOCC3)cc2)C1` (configuration not stated): the outcome in the assay with Staphylococcus aureus, in the assay on Escherichia coli and in the assay with Streptococcus pneumoniae was inactive. Besides, the minimal inhibitory concentration (MIC) in assay [1] is above 200 µg/mL.

Turning to `O=C(O)C1=NOC(c2ccc(N3CCN(C(=O)NCCc4ccccc4)CC3)cc2)C1` (configuration not stated), the result with Staphylococcus aureus, in the assay on Escherichia coli and in the assay with Streptococcus pneumoniae was inactive. The compound further gave an MIC in assay [1] above 200 µg/mL.
